Published values gathered from unrelated publications.
Target: Adenosine receptor A1 (ADORA1, Homo sapiens, UniProt P30542)
One construct used (P30542 1-326): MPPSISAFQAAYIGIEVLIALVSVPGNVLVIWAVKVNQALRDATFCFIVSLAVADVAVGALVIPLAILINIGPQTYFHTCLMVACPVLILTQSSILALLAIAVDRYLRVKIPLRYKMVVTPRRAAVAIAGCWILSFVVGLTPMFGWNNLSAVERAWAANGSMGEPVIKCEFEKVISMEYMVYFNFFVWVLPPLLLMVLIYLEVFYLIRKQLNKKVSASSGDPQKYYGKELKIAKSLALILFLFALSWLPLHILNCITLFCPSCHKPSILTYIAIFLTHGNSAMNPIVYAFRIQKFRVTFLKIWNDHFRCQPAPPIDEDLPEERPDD

SMILES	assay	conditions	quantity	value
CCNC(=O)C1OC(n2cnc3c(N)nc(NN=CC4CCC=CO4)nc32)C(O)C1O (centres unmarked)	ligand displacement, radioligand	cell membranes	Ki	76.4 nM
C=CN1CCCn2c1nc1c2c(=O)n(C)c(=O)n1C	ligand displacement, radioligand	cell membranes	Ki	> 10000 nM
O[C@@H]1[C@H](O)CO[C@H]1n1cnc2c(NCc3cccc(I)c3)ncnc21	ligand displacement, radioligand	cell membranes	Ki	2080 nM
CCCCCCN1CCCn2c1nc1c2c(=O)n(C)c(=O)n1C	ligand displacement, radioligand	cell membranes	Ki	3800 nM
COc1cccc(Cn2c(=O)n(CC3CC3)c(=O)c3c2nc2cc(OC)ccn23)c1	ligand displacement, radioligand	cell membranes	Ki	209 nM
CNC(=O)[C@@]12C[C@@H]1[C@@H](n1cnc3c(NCCc4ccc(O)c(OC)c4)nc(C#Cc4ccc(Cl)s4)nc31)[C@H](O)[C@@H]2O	cell-free assay, radioligand		Ki	43 nM
CNC(=O)[C@@]12C[C@@H]1[C@@H](n1cnc3c(NCc4cn(-c5ccc(C(=O)NCCCF)cc5)nn4)nc(Cl)nc31)[C@H](O)[C@@H]2O	ligand displacement, radioligand	cell membranes	Ki	1380 nM
OC[C@@]12C[C@@H]1[C@@H](n1cnc3c(NC(C4CCCC4)C4CCCC4)nc(Cl)nc31)[C@H](O)[C@@H]2O	ligand displacement, radioligand		Ki	436 nM
CCCC[C@H](NC(=O)[C@H](C)c1c(C)[nH]c2ccc(O)cc12)c1ncc(-c2cc3ccccc3nc2OC)[nH]1	cell-free assay		IC50	2730 nM
COCCN(CCOC)C(=O)[C@@]12C[C@@H]1[C@@H](n1cnc3c(N)nc(Cl)nc31)[C@H](O)[C@@H]2O	ligand displacement, radioligand		Ki	998 nM
CNC(=O)[C@@]12C[C@@H]1[C@@H](n1cnc3c(NCc4cccc(C#CCCCc5cn(-c6ccc(F)c(N)c6)nn5)c4)nc(Cl)nc31)[C@H](O)[C@@H]2O	ligand displacement, radioligand	cell membranes	Ki	640 nM
C#CCCCCC(=O)NCCNC(=O)COc1ccc(-c2nc3c([nH]2)c(=O)n(CCC)c(=O)n3CCC)cc1	ligand displacement, radioligand	cell membranes	Ki	107 nM
C#CCNc1nc(Cl)nc2c1ncn2[C@H]1[C@H](O)[C@H](O)[C@]2(C(=O)NC)C[C@H]12	ligand displacement, radioligand	cell membranes	Ki	400 nM
O[C@@H]1[C@H](O)CO[C@H]1n1cnc2c(NCc3cccc(Br)c3)ncnc21	ligand displacement, radioligand	cell membranes	Ki	3300 nM
